From publication PMC6045486 (ACS Omega, 2018)

How the values were obtained:
A549 cells = assay: MTT cytotoxicity assay, A549; assay type: cell-based, human; settings: read-out: IC50 (half maximal concentration to inhibit proliferation by 50%), 48 h
In short: (§1)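 Cells kept in DMEM with 10% FBS and penicillin/streptomycin at 37 °C in 5% CO2. About 2 × 10^3 cells per well, 12 h attachment, then test compound at 5–100 μM (from DMSO stock; 0.1% DMSO final) for 48 h. MTT absorbance read at 570 nm, with % cytotoxicity relative to the 0.1% DMSO control. Mean ± SEM, n = 3.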

CHO cells [1] = assay: MTT cytotoxicity assay, CHO; assay type: cell-based, Chinese Hamster; settings: read-out: IC50 (half maximal concentration to inhibit proliferation by 50%), 48 h
In short: as §1

Chemical stability [2] = assay type: physicochemical; settings: 10 μM, phosphate buffer pH 7.4, 1% DMSO, 37 °C, within 1 h
MCF7 cells [3] = assay: Intracellular redox state: ratio of GSH and GSSG in MCF7 cells; assay type: cell-based, human; settings: MCF7, 25 μM, 48 h
In short: (§2)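 MCF7 cells were grown in DMEM with 10% FBS at 37 °C and 5% CO2, then exposed to 25 μM test compound (0.1% DMSO) for 48 h. Lysates were made in CelLytic M with protease inhibitor cocktail. About 100 μg protein was used for GSH, GSSG, GPx, GST and GR determinations, with protein measured by Bradford. Mean ± SEM, n = 3, versus DMSO control.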

rat liver TrxR = target: T1, rat liver TrxR (Rattus norvegicus, UniProt O89049); assay: TrxR inhibition assay in cell-free system; assay type: biochemical; settings: for inhibition of TrxR: cell-free, rat liver TrxR
T1 sequence (O89049 1-499): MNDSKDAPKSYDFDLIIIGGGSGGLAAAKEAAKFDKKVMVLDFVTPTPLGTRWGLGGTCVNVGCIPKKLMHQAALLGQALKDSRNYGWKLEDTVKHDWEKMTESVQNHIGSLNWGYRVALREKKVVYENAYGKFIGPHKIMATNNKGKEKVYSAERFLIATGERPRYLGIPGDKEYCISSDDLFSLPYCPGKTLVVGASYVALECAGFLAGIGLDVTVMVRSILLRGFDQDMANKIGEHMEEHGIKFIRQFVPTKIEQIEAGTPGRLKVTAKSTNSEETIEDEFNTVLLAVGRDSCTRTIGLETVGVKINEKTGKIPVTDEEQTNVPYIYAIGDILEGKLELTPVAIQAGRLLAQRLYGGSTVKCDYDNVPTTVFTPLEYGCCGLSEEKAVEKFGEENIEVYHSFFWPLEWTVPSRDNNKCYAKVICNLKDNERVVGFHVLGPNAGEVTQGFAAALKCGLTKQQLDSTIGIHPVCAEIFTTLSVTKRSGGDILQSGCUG
In short: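 Rat liver TrxR (50 nM) was preincubated at 37 °C for 30 min with 100 μM NADPH and test compound (5–100 μM) in 50 mM Tris–HCl, 1 mM EDTA, pH 7.4 (4% DMSO final). DTNB was then added and TNB formation followed at A412 for 5 min, against a no-enzyme blank and a compound blank. Activity is given as % of control. For reversibility, NADPH was varied 10–100 μM with compound fixed at 50 μM (Lineweaver–Burk).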

[4] = target: T2, thioredoxin reductase (TrxR) (Homo sapiens, UniProt Q16881); assay: TrxR activity level in MCF7 cells; assay type: cell-based; settings: MCF7, 25 μM, 48 h
T2 sequence (Q16881 151-649 limits assumed): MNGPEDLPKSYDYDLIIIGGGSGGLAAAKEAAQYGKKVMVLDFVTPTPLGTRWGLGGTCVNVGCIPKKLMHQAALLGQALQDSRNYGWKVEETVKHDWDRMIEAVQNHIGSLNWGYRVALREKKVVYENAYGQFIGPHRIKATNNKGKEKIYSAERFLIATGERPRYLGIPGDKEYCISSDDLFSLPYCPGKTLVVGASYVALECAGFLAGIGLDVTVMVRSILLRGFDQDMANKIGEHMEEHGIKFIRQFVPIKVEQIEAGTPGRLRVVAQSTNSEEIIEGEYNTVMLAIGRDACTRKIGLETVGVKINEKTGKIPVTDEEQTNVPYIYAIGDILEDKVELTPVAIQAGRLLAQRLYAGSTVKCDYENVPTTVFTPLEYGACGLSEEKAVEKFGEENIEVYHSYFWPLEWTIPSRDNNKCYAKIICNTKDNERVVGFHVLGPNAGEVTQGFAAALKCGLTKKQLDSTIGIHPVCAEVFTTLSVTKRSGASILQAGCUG
In short: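 MCF7 lysates were prepared in CelLytic M with protease inhibitors after 48 h exposure to 25 μM test compound (0.1% DMSO). Thioredoxin reductase activity in about 100 μg protein was measured with a commercial kit; protein was measured by Bradford. Mean ± SEM, n = 3, versus DMSO control.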

CHO cells [5] = assay: Radiation-induced micronuclei assay and NDI in CHO cells; assay type: cell-based, Chinese Hamster; settings: 4 Gy; for reduction in radiation-induced micronuclei formation: pretreatment 2 h, 18 h postirradiation
In short: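 CHO cells were pretreated with test compound (2.5–10 μM; 10 μM for NDI) for 2 h, washed with PBS and placed in serum-free medium. They were given 4 Gy ⁶⁰Co γ-rays at 1 Gy/min, then returned to 10% FBS. Cytochalasin B (4 μg/mL) was present for 18 h, and cells were stained with acridine orange. Micronuclei were scored in 500 binucleated cells. NDI was calculated from counts of mono- to tetranucleated cells among ≥500 viable cells.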

[6] = system: γ-glutamyl-cysteine ligase (γ-GCL); assay: mRNA expression of γ-GCL by RT-PCR in MCF7 cells; assay type: cell-based, human; settings: MCF7, 25 μM, 48 h
In short: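 MCF7 cells were exposed to 25 μM test compound for 48 h. Total RNA was extracted with TRI reagent, and about 2 μg was reverse-transcribed. SYBR Green real-time PCR used γ-GCL-specific primers. CT values were normalised to β-actin and expression expressed relative to control. Mean ± SEM, n = 3.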

MCF7 cells [7] = assay: MTT cytotoxicity assay, MCF7; assay type: cell-based, human; settings: read-out: IC50 (half maximal concentration to inhibit proliferation by 50%), 48 h
In short: as §1

[8] = system: glutathione S-transferase (GST); assay: GST activity level in MCF7 cells; assay type: cell-based, human; settings: MCF7, 25 μM, 48 h
In short: as §2

CHO cells [9] = assay: Radiation-induced intracellular ROS level; assay type: cell-based, Chinese Hamster; settings: 10 μM for 2 h, 2 Gy, 30 min postirradiation
In short: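 CHO cells were pretreated with 10 μM test compound for 2 h and then γ-irradiated. At 30 min postirradiation, 1 × 10⁴ cells were loaded with DCFDA (5 μM) for 30 min at 37 °C. DCF fluorescence was read on a plate reader (excitation 488 nm, emission 530 nm).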

cells = assay: Toxicity in cells; assay type: cell-based; settings: up to a concentration of 10 μM
In short: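 Cells were seeded at about 2 × 10³ per well and allowed to attach for 12 h. Lines were CHO, A549 and MCF7 in DMEM with 10% FBS, or fresh BALB/c mouse splenic lymphocytes in RPMI-1640. Cells were then exposed to test compound (5–100 μM, 0.1% DMSO) for 48 h. MTT was read at 570 nm, with % cytotoxicity taken versus control. Mean ± SEM, n = 3.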

Chemical stability [10] = assay type: physicochemical; settings: 10 μM, cell culture medium with 10% FBS, 1% DMSO, 37 °C, in 2.5 h
CHO cells [11] = assay: Single-cell alkaline gel electrophoresis; assay type: cell-based, Chinese Hamster; settings: 10 μM for 2 h, 4 Gy, 0 to 60 min
In short: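 CHO cells pretreated with 10 μM test compound for 2 h were washed, then irradiated at 4 Gy (⁶⁰Co, 1 Gy/min) in serum-free medium, with 10% FBS re-added afterwards. At 0, 30 and 60 min, about 15 000 cells in 0.8% low-melting agarose were lysed, electrophoresed under alkaline conditions and stained with SYBR Green II. Tail length and olive tail moment were measured in about 50 cells per slide. Mean ± SEM, n = 3.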

splenic lymphocytes = assay: MTT cytotoxicity assay, splenic lymphocytes; assay type: cell-based, BALB/c mice; settings: read-out: IC50 (half maximal concentration to inhibit proliferation by 50%), 48 h
In short: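 Splenic lymphocytes freshly isolated from BALB/c mice and kept in RPMI-1640 with FBS and antibiotics at 37 °C in 5% CO2. About 2 × 10^3 cells per well, 12 h, then test compound at 5–100 μM (0.1% DMSO final) for 48 h. MTT absorbance read at 570 nm, with % cytotoxicity relative to the DMSO control. Mean ± SEM, n = 3.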

[12] = system: glutathione peroxidase (GPx); assay: GPx activity level in MCF7 cells; assay type: cell-based, human; settings: MCF7, 25 μM, 48 h
In short: as §2

## Hispolon [HS]
A549 cells
  IC50: 68 µM
CHO cells [1]
  IC50: > 100 µM
Chemical stability [2]
  degraded in phosphate buffer: 65%
MCF7 cells [3]
  increase in GSH/GSSG: did not cause any significant change
Rat liver TrxR; NADPH competition experiment, Lineweaver–Burk
  nature of TrxR inhibition: reversible inhibition
Rat liver TrxR; 100 μM
  inhibition of TrxR: 85–95%
Rat liver TrxR; up to a concentration of 50 μM
  inhibition of TrxR: 15–25%
Rat liver TrxR; compound 50 μM, NADPH 10–100 μM, unaffected versus control reaction
  Vmax: 1 nmol/min
[4]
  percent inhibition in TrxR activity: 58%
CHO cells [5]; 10 μM for 2 h
  Nuclear division index (NDI) compared to radiation control: did not affect this much
CHO cells [5]; 7.5 μM
  reduction in radiation-induced micronuclei formation: 20%
CHO cells [5]; 10 μM
  reduction in radiation-induced micronuclei formation: 22%
CHO cells [5]; up to 5 μM
  reduction in radiation-induced micronuclei formation: did not affect
[6]
  mRNA expression of γ-GCL compared to control cells: marginal increase
MCF7 cells [7]
  IC50: 42 µM
[8]
  inhibition of GST activity: did not cause any significant change
CHO cells [9]
  reduction in the ROS level compared to radiation control: 40%
cells
  toxicity in cells: < 10%
Chemical stability [10]
  degraded in culture medium (10% FBS): ~30%
CHO cells [11]
  DNA damage parameters (TL, OTM) compared to radiation control: significant decrease
Splenic lymphocytes
  IC50: > 100 µM
[12]
  inhibition of GPx activity: did not cause any significant change
